# Test results as given in ChEMBL document CHEMBL1275449, “Potent in vitro antifungal activities of naturally occurring acetylenic acids” (Antimicrob Agents Chemother, 2008).
# How the values were obtained:
# [1] = system: Vero; experiment: Cytotoxicity against African green monkey Vero cells up to 32 uM by neutral red method; format: cell-based; conditions: chlorocebus sabaeus
# Method in brief: (§1)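 Neutral red uptake cytotoxicity, top concentration 32 μM.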
# [2] = system: SK-OV-3; experiment: Cytotoxicity against human SKOV3 cells up to 32 uM by neutral red method; format: cell-based; method in brief: as §1
# [3] = system: BT-549; experiment: Cytotoxicity against human BT549 cells up to 32 uM by neutral red method; format: cell-based; method in brief: as §1
# [4] = system: Candida albicans; experiment: Antifungal activity against Candida albicans ATCC 60193 after 48 hrs by CLSI method; format: functional, organism-based; conditions: ATCC 60193, 48 h
# Method in brief: (§2)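 CLSI broth microdilution. Colonies from 24–72 h SD agar suspended in saline and sized by OD630 standard curve. Inoculum 1.5 × 10³ CFU/ml (final) in RPMI 1640 (0.2% dextrose, 0.03% glutamine, 0.165 M MOPS, pH 7.0). Twofold dilutions (11 levels) from 20% DMSO-saline, in duplicate. 35°C for 48 h, OD530 read before and after. IC50 fitted from % growth. MIC: no detectable growth. MFC: subculture onto SD agar.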
# [5] = system: Candida albicans; experiment: Antifungal activity against Candida albicans ATCC 32354 after 48 hrs by CLSI method; format: functional, organism-based; conditions: ATCC 32354, 48 h; method in brief: as §2
# [6] = system: Candida tropicalis; experiment: Antifungal activity against Candida tropicalis ATCC 750 after 48 hrs by CLSI method; format: functional, organism-based; conditions: ATCC 750, 48 h
# Method in brief: (§3)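 Yeast suspensions made from 3-5 colonies off 24-72 h SD agar plates in saline. They were diluted by OD630 standard curve in RPMI 1640 (0.2% dextrose, 0.03% glutamine, 0.165 M MOPS, pH 7.0) to 1.5 × 10³ CFU/ml. Twofold dilutions (11 concentrations, 20% DMSO-saline) run in duplicate. OD530 read before and after 35°C, 48 h. Line values are top test concentrations; no-growth endpoints give MIC/MFC.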
# [7] = system: LLC-PK1; experiment: Cytotoxicity against pig LLC-PK1 cells up to 32 uM by neutral red method; format: cell-based, Sus scrofa; method in brief: as §1
# [8] = system: Trichophyton rubrum; experiment: Antifungal activity against Trichophyton rubrum ATCC 10218 by CLSI method; format: functional, organism-based
# Method in brief: (§4)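 Growth scraped from 1- to 6-week-old potato dextrose slants and filtered through Miracloth. Diluted in 5% Alamar blue-RPMI 1640 (MOPS pH 7.0) to 2.7 × 10⁴ CFU/ml. Eleven twofold dilutions in duplicate. Fluorescence at 544 nm excitation/590 nm emission read before and after 35°C, 5 days. IC50 fitted from percent growth. MIC taken as no detectable growth; MFC from clear or blue wells plated on PD agar.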
# [9] = system: KB; experiment: Cytotoxicity against human KB cells up to 32 uM by neutral red method; format: cell-based; method in brief: as §1
# [10] = system: SK-MEL; experiment: Cytotoxicity against human SK-MEL cells up to 32 uM by neutral red method; format: cell-based; method in brief: as §1
# [11] = system: Candida albicans; experiment: Antifungal activity against Candida albicans ATCC 90028 after 48 hrs by CLSI method; format: functional, organism-based; conditions: ATCC 90028, 48 h; method in brief: as §2
# [12] = system: Aspergillus fumigatus; experiment: Antifungal activity against Aspergillus fumigatus ATCC 204305 after 48 h by CLSI method; conditions: ATCC 204305, 48 h
# [13] = system: Candida albicans; experiment: Antifungal activity against Fluconazole resistant Candida albicans clinical isolate 17 after 48 hrs by CLSI method; format: functional, organism-based; method in brief: as §2
# [14] = system: Candida albicans; experiment: Antifungal activity against Candida albicans ATCC 200955 after 48 hrs by CLSI method; format: functional, organism-based; conditions: ATCC 200955, 48 h; method in brief: as §2
# [15] = system: Trichophyton mentagrophytes; experiment: Antifungal activity against Trichophyton mentagrophytes ATCC 9533 by CLSI method; format: functional, organism-based; method in brief: as §4
# [16] = system: Aspergillus flavus; experiment: Antifungal activity against Aspergillus flavus ATCC 204304 after 48 h by CLSI method; conditions: ATCC 204304, 48 h
# [17] = system: Cryptococcus neoformans; experiment: Antifungal activity against Cryptococcus neoformans ATCC 66031 after 72 hrs by CLSI method; format: functional, organism-based; conditions: ATCC 66031, 72 h
# Method in brief: (§5)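 SD broth replaced RPMI because growth in RPMI was poor; other CLSI conditions were kept. Inoculum was 1.5 × 10³ CFU/ml from colonies on SD agar, checked by plating. Twofold serial dilutions (11 concentrations) in 20% DMSO-saline were tested in duplicate. OD530 was read before and after incubation at 35°C for 72 h. Percent growth gave IC50; the MIC is the lowest concentration with no detectable growth.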
# [18] = system: Nakaseomyces glabratus; experiment: Antifungal activity against Candida glabrata ATCC 90030 after 48 hrs by CLSI methodCandida glabrata; format: functional, organism-based; conditions: ATCC 90030, 48 h
# Method in brief: (§6)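 Candida inocula came from 24–72-h SD agar colonies suspended in saline. They were diluted by OD630 standard curve into RPMI 1640 (0.2% dextrose, 0.03% glutamine, 0.165 M MOPS, pH 7.0) to 1.5 × 10³ CFU/ml. Compounds were run as 11 twofold dilutions in 20% DMSO-saline, in duplicate, at 35°C for 48 h, with OD530 read before and after. Percent growth at the top concentration, IC50, MIC, and MFC (SD agar plating) were derived.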
# [19] = system: Candida parapsilosis; experiment: Antifungal activity against Candida parapsilosis ATCC 22019 after 48 hrs by CLSI method; format: functional, organism-based; conditions: Lodderomyces parapsilosis, ATCC 22019, 48 h; method in brief: as §3
# [20] = system: Pichia kudriavzevii; experiment: Antifungal activity against Candida krusei ATCC 6258 after 48 hrs by CLSI method; format: functional, organism-based; conditions: ATCC 6258, 48 h; method in brief: as §6
# [21] = system: Aspergillus niger; experiment: Antifungal activity against Aspergillus niger ATCC 16404 after 48 h by CLSI method; conditions: ATCC 16404, 48 h
# [22] = system: Trichophyton mentagrophytes; experiment: Antifungal activity against Trichophyton mentagrophytes ATCC MYA-4439 by CLSI method; format: functional, organism-based; method in brief: as §4
# [23] = system: Candida albicans; experiment: Antifungal activity against Fluconazole resistant Candida albicans clinical isolate 1 after 48 hrs by CLSI method; format: functional, organism-based; method in brief: as §2
# [24] = system: Trichophyton rubrum; experiment: Antifungal activity against Trichophyton rubrum ATCC MYA-4438 by CLSI method; format: functional, organism-based; method in brief: as §4
# [25] = system: Candida albicans; experiment: Antifungal activity against Candida albicans ATCC 14053 after 48 hrs by CLSI method; format: functional, organism-based; conditions: ATCC 14053, 48 h; method in brief: as §2
# [26] = system: Cryptococcus neoformans; experiment: Antifungal activity against Cryptococcus neoformans ATCC 90113 after 72 hrs by CLSI method; format: functional, organism-based; conditions: ATCC 90113, 72 h; method in brief: as §5
# [27] = system: Aspergillus fumigatus; experiment: Antifungal activity against Aspergillus fumigatus ATCC 90906 after 48 h by CLSI method; conditions: ATCC 90906, 48 h
smiles,measurement,setting,value
CCCCCCCCCC#CCCCCC(=O)O,Activity,[1],Non-toxic
same,Activity,[2],Non-toxic
same,Activity,[3],Non-toxic
same,IC50,[4],85.9 µM
same,IC50,[5],50.3 µM
same,MIC,[5],198 µM
same,IC50,[6],29.5 µM
same,MFC,[6],99.1 µM
same,MIC,[6],74.3 µM
same,Activity,[7],Non-toxic
same,IC50,[8],8.7 µM
same,MFC,[8],24.8 µM
same,MIC,[8],24.8 µM
same,Activity,[9],Non-toxic
same,Activity,[10],Non-toxic
same,IC50,[11],56.8 µM
same,MIC,[11],99.1 µM
same,IC50,[12],9.4 µM
same,MFC,[12],198 µM
same,MIC,[12],37.1 µM
same,IC50,[13],23.3 µM
same,MFC,[13],198 µM
same,MIC,[13],99.1 µM
same,IC50,[14],47.8 µM
same,MIC,[14],198 µM
same,IC50,[15],2300 nM
same,MFC,[15],6.2 µM
same,MIC,[15],4.6 µM
same,IC50,[16],106 µM
same,MFC,[16],198 µM
same,MIC,[16],198 µM
same,IC50,[17],1200 nM
same,MFC,[17],99.1 µM
same,MIC,[17],49.5 µM
same,IC50,[18],> 198 µM
same,IC50,[19],> 198 µM
same,IC50,[20],2900 nM
same,MFC,[20],49.5 µM
same,MIC,[20],6.2 µM
same,IC50,[21],101 µM
same,IC50,[22],3.9 µM
same,MFC,[22],12.4 µM
same,MIC,[22],9.3 µM
same,IC50,[23],40.5 µM
same,MIC,[23],99.1 µM
same,IC50,[24],3.8 µM
same,MFC,[24],198 µM
same,MIC,[24],31 µM
same,IC50,[25],81.8 µM
same,IC50,[26],52.4 µM
same,IC50,[27],166 µM
